PHOSPHO1 inh: inhibitors of human PHOSPHO1 phosphatase; Q8TCT1; recombinant PHOSPHO1, absorbance phosphatase assay; 290,000 tested, 1.1% active; inhibition, % at 13.3 µM; in the data active means inhibition above about 60%
CHT inh: inhibitors of human choline transporter CHT | AID 488975 | CHT-expressing cells, membrane potential dye, choline response; hits give low values | 310,000 tested, 0.86% active | B-score at 10 µM | Q9GZV3;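 active means B-score over 3 SD under the library average, and starting fluorescence ratio not unusually high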;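 further: choline stimulus applied at its EC90 after an EC20 pre-addition; B-score computed on integrated fluorescence ratio after choline addition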
Target sequence (Q9GZV3 whole entry, looked up): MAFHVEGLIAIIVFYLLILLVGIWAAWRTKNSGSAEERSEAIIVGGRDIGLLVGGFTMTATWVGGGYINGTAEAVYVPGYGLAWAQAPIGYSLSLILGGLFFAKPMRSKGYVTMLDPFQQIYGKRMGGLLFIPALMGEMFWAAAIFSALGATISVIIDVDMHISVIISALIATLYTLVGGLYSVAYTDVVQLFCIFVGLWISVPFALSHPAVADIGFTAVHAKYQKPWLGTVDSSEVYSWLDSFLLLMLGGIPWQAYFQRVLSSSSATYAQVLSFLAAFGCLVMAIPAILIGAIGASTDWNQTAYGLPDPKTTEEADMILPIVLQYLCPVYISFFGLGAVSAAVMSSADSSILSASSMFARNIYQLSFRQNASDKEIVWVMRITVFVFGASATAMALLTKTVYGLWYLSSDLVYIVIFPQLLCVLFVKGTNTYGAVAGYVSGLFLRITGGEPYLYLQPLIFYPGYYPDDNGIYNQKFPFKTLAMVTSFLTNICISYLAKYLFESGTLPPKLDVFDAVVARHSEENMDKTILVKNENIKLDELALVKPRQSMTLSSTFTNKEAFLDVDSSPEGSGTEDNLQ
HSF1 inh: HSF1 inhibition; NIH3T3-HGL HSE-luciferase, MG132-induced, luminescence 8 h; hits give low values; activity change, negative = inhibition, % at 7.5 µM (by protocol); 300,000 tested, 0.77% active;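 active means more than half of replicate wells show activity change below -50%, luminescence cut by over half; inconclusive means some wells, but at most half, below -50%; inactive means no replicate well below -50%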;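 further: luciferase reports HSF-1 transcriptional activity via heat shock element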
HSF1 activator: increases HSF-1 driven luciferase reporter signal; activation, % at 9 µM; 300,000 tested, 1.7% active; AID 504408; NIH3T3-HGL HSF-1 luciferase reporter, MG132, 8 h; 100% = twice DMSO control signal;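 active means mean replicate activation of at least 50% with a set share of replicates each reaching 50%; inconclusive means only one of those two conditions met; inactive means mean below 50% and too few replicates reaching it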
Lipid droplet: hepatic lipid droplet formation modulation. AML12 mouse hepatocytes, oleate lipid droplets, BODIPY imaging. inhibition, % at 6.5 µM. 240,000 tested, 0.4% active;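 active means lipid droplet intensity inhibited by at least 50%, with more than 500 cells counted; inconclusive means wells with under 300 cells, treated as cytotoxic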
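Test system: AML12 mouse liver cells; schedule: overnight exposure; technique: high-content imaging of BODIPY-stained droplets and DAPI nuclei; read-out: % inhibition of corrected integrated BODIPY droplet signal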
CHT PAM: allosterically activates the human high affinity choline transporter. CHT-expressing cells, membrane potential dye, choline EC20; hits give high values; LV-AA mutant CHT in HEK293 cells. B-score at 10 µM. 310,000 tested, 0.49% active. AID 488977;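 active means initial fluorescence not abnormally high and integrated response B-score, plate-corrected, over 3 SD above library mean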
Hits are given with their value; - = inactive; ? = inconclusive; . = no result given. Sampled rows, rich in hits. Any-hit rate of the full collection: about 4.9%.

SMILES	PHOSPHO1 inh	CHT inh	HSF1 inh	HSF1 activator	Lipid droplet	CHT PAM
CCN(CC)CCCN(C(=O)c1ccco1)c1nc(-c2ccc(C)cc2)cs1	-	-	-69	-	-	-
Cc1c(NCc2cc(Cl)ccc2O)c(=O)n(-c2ccccc2)n1C	-	-	-	-	.	-
O=C(CSc1nnc(-c2ccc(S(=O)(=O)N3CCCC3)cc2)n1CC1CCCO1)NC1CC1 (stereo not given)	84	-	-	-	-	-
CCN(CC)c1ccc(NC(=O)c2ccc3c(c2)c(C)c(C)n3C)cc1	-	-	-	-	71.2	-
Cc1nn(C(C)C(=O)NNC(=S)Nc2ccc(Cl)cc2)c(C)c1[N+](=O)[O-] (stereo not given)	94	-	-	-	-	-
CCn1nc(NS(=O)(=O)c2ccc(NC(C)=O)cc2)c2cc3ccc(C)cc3nc21	-	-	-	-	-	-
Cc1ccc(CSc2nc(N)cc(N)n2)cc1	-	-	-	-	-	-
CCOC(=O)c1c(NC(=O)c2ccccc2)sc2c(O)c(CN(CC)CC)ccc12	-	-	-73.4	-	.	-
CCOC(=O)Cn1nc(C)c(NC(=O)COc2ccc(F)cc2F)c1C	-	-	-	-	-	-
O=C(OCCNc1nc(-c2ccccc2)nc2ccccc12)c1ccncc1	-	-	-	-	-	-
CCn1ncc([C@@H]2C[C@H]3CN(Cc4cccc(Cl)c4)C(=O)[C@]34CCCN24)c1C	-	-	-	-	-	-
COc1ccc(C)cc1NC(=O)C1CC(=O)N(Cc2ccco2)C1 (stereo not given)	-	-	-	-	.	-
CCC(=O)N1CCc2cc(S(=O)(=O)NCCC(=O)Nc3ccccc3C)ccc21	-	-	-65	-	.	-
COc1ccccc1C(=O)Nc1ccnn1C1CCN(Cc2cc(C)c(C)cc2C)CC1	-	-5.27	-	-	-	-
CCC(=O)OCCNc1cc(Sc2nc3ccccc3[nH]2)c2nonc2c1[N+](=O)[O-]	-	-	.	.	-	-
Cc1cc(C)n(-c2ccc(Cl)c(C(=O)Nc3ccc(-c4nnc5n4CCCCC5)cc3)n2)n1	62	-	-	-	.	-
CCc1nnc(NS(=O)(=O)c2ccc(NC(=O)c3ccc(C#N)cc3)cc2)s1	.	-	-	-	-	-
Cc1nn(-c2cccc(C(F)(F)F)c2)c(Cl)c1/C=N/Nc1cccc(C(=O)O)c1	-	-	-73.4	-	-	-
COc1cccc(/C=C/C(=O)c2ccc(C)c([N+](=O)[O-])c2)c1	-	-	-	-	-	-
Cc1ccnc(NC(=O)c2ccc3c(c2)C(=O)N(CC(C)C)C3=O)c1	-	-	-	-	-	-
CCCCC(=O)Nc1nn(CC(C)C)c2nc3ccccc3cc12	-	-	-	-	-	-
Cc1ncoc1C(=O)N1CCCC(C(=O)Nc2cccc(-c3ccc(F)cc3)c2)C1 (stereo not given)	-	-	-	-	-	-
Cc1csc(NC(=O)/C=C/c2ccco2)n1	-	-	-	57.1	-	-
Cc1ccc2cc3c(N)c(C(=O)N4CCOCC4)sc3nc2c1	61.4	-	-	67.1	.	-
O=C(CSC1=NC2(CCCCC2)N=C1c1ccccc1)Nc1ccc2c(c1)OCCO2	-	-	-	-	-	-
SMILES	PHOSPHO1 inh	CHT inh	HSF1 inh	HSF1 activator	Lipid droplet	CHT PAM
O=[N+]([O-])/C(C(=C(Cl)Cl)N1CCOCC1)=C1\NCCO1	-	-	-	-	-	-
COc1ccc(N2CCN(C(=O)CN(c3cccc(Br)c3)S(C)(=O)=O)CC2)cc1	-	-	-	-	-	-
CC(=O)NCCc1nc2cc(NC(=O)c3cccs3)ccc2n1C	-	-	-	-	-	-
CCOc1cccc(C(=O)Nc2ccc3ccccc3c2)c1	-	-	-	-	-	-
CC(=O)c1ccc(Oc2ccc(C(C)=O)cc2)cc1	-	-	-	56.0	.	-
Cc1ccc(-c2cnn(-c3cccc(C(F)(F)F)c3)c2N)cc1	-	-	-	53	.	-
CC1CCN(c2ccc(NC(=O)c3ccc([N+](=O)[O-])o3)cc2)CC1	.	-	-	98	.	-
CCc1c(C(C)S(=O)(=O)c2ccc(C)cc2)[nH]c(=O)n1-c1ccc(C)cc1 (stereo not given)	90	-	-	-	-	-
Cc1ccc(OCc2ccc(C#N)cc2)c(C(=O)c2cc(C#N)c(=O)n(C3CC3)c2)c1	-	-	-	53	-	-
O=C1NC(=O)C(CC(=O)N(Cc2cccs2)C2(C(=O)NC3CCCCC3)CCCCC2)N1 (stereo not given)	-	-	-	-	-	-
O=C(O)CC1=C(O)C(=O)N(c2ccccc2)C1c1ccc(Cl)cc1 (stereo not given)	-	-	-	-	-	-
O=C(CSc1nc2ccccc2s1)N/N=C/c1ccccc1C(=O)O	-	-	-63	-	-	-
COc1cc(COCC(O)CN2CCN(CCN3C(=O)c4cccc5cccc(c45)C3=O)CC2)cc(OC)c1OC (stereo not given)	-	-	-	115.2	-	-
Cc1ccc2c(c1)N(C(=O)CCC(=O)N1CCN(c3ccccn3)CC1)CCO2	-	-	-	-	-	-
CCOc1ccc(CNC(=O)c2ccc3c(c2)N(CC)CCS3)cc1	-	-	-	54.5	-	-
CC(C)CN=c1cc(-c2ccccc2)oc2ccc(Cl)cc12	-	-	-	60	.	-
COc1cccc(C2=NOC(C(=O)NCCN3CCOCC3)C2)c1 (stereo not given)	-	-	-	-	.	-
C[C@@H]1CN(C2CCN(Cc3nc(CC4CC4)no3)CC2)C[C@H](C)O1	-	-	-	-	-	-
Cc1nc(N2CCN(c3ccccn3)CC2)c2c(C)c(C(=O)Nc3ccc(F)cc3Cl)sc2n1	-	-	-	-	-	-
CCOC(=O)CCCc1sc(N)nc1-c1[nH]c(=O)[nH]c1C	87.5	-	-	-	.	-
c1ccc2[nH]c(SN3CCOCC3)nc2c1	102.2	.	.	.	-	.
COc1ccc(C(=O)O/N=C(\N)c2ccc(OC)c(OC)c2)cc1	-	-	-	66	-	-
CSc1ccc(/C=C2/C(=N)N3N=C(CC(=O)N4CCCC4)SC3=NC2=O)cc1	-	-	-	-	-	-
Cc1cccc2c(N)c3c(nc12)N(C)CC3	-	-	-	-	-	-
O=C(NC1CCSc2ccccc21)c1ccccc1Cl (stereo not given)	-	-	-	68	-	-
c1ccn2cc(-c3ccc4c(c3)OCCO4)nc2c1	-	-	-	-	-	-
COc1ccc(N=Nc2ccc(CO)cc2)cc1	.	-	-	72	.	-

High-throughput results deposited in PubChem by several laboratories.
